OXTR ag: human OXTR agonism. P30559. actives 0.32% (n = 320,000). CHO-OTR cells, Fluo-8 calcium fluorescence; normalized: DMSO 0%, oxytocin 100%. activation, % at 3 µM;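 active = activation above the mean of all tested compounds plus 3 SD, cutoff set per screening run, cut at about 20% in these data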;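 also: peak over basal fluorescence ratio from a 100 s FLIPR kinetic read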
Target sequence (P30559 whole entry, looked up): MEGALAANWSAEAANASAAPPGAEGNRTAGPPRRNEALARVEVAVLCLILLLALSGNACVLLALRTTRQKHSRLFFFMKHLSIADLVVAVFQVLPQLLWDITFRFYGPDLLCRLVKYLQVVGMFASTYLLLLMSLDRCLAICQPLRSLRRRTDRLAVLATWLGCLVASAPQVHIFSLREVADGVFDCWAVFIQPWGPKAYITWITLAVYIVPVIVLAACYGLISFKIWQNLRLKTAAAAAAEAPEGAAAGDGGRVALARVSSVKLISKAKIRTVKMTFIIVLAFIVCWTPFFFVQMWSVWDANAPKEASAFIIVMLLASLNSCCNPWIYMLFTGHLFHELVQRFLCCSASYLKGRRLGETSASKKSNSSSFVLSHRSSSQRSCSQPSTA
M4 PAM: CHRM4 positive allosteric modulation; CHO-K1 hM4/Gqi5, Fluo-8 calcium fluorescence, ACh EC20; 0% = ACh EC20, 100% = maximal ACh; activation, % at 3 µM; AID 624126; P08173; actives 0.4% (n = 360,000);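 active = activation above its plate's cutoff, the mean activation of sample wells plus 3 SD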
V1aR counter: activates human V1a receptor in oxytocin agonist counter-screen; P37288; CHO-V1R cells, Fluo-8 calcium fluorescence, agonist mode; 0% DMSO, 100% 3 nM vasopressin; activation, % at 3 µM; actives 0.25% (n = 320,000); AID 2797;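 active = activation above the mean activation of all tested compounds plus 3 SD, per screening run, cut at about 20% in these data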;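 also: signal is peak over basal fluorescence ratio across a 100 second FLIPR read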
M4 ag: CHRM4 agonism in calcium assay; P08173; CHO-K1 hM4/Gqi5, Fluo-8 calcium fluorescence; vehicle 0%, full acetylcholine response 100%; activation, % at 3 µM; actives 0.14% (n = 360,000);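 active = activation above the run mean over all test wells plus 3 SD, cut at about 32% in these data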;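 also: peak over basal fluorescence ratio per well then scaled between controls; 0% = DMSO wells and 100% = acetylcholine at EC100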
OXTR potentiator: potentiates the human oxytocin receptor response; actives 0.061% (n = 320,000); activation, % at 3 µM; AID 2445; CHO-OTR cells, Fluo-8 calcium fluorescence, potentiator mode; 0% = oxytocin EC15, 100% = EC100; P30559;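 active = activation above that plate's cutoff, the mean activation of tested compounds plus 3 SD, cut at about 6.6% in these data, passing the limit was not always enough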;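 also: 100% uses oxytocin at 75 nM as the full agonist control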
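test system = CHO-OTR cells, human receptor | compound = single-point 3.0 µM | schedule = 6 min compound pre-incubation at room temperature, 100 s kinetic read | signal = Fluo-8 no-wash calcium dye fluorescence, excitation 470-495 nm, emission 515-575 nm | repeats = single well per compound, singlicate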
CHRM4 antagonist: blocks acetylcholine activation of human M4 receptor; CHO-hM4 cells, ACh EC80, Fluo-8 calcium fluorescence; inhibition, % at 3 µM; P08173; actives 0.73% (n = 360,000);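 active = inhibition above its plate's cutoff, the mean inhibition of sample wells plus 3 SD, cut at about 27% in these data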;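 also: 0% = acetylcholine EC80 with DMSO and 100% = DMSO without agonist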
The depositor's hits bear a star; · = not tested or not shown. In the library only some 1.5% were active in any assay of this set; here they are far more common.

SMILES | OXTR ag | M4 PAM | V1aR counter | M4 ag | OXTR potentiator | CHRM4 antagonist
COC(=O)c1cc(Oc2ccc(C(=O)OC)cc2N)cc(C(=O)OC)c1 | -0.1 | 19.6* | 5.5 | 0.7 | -6.6 | -1.9
CCOC(=O)c1c(-c2ccc(C)o2)csc1NC(=O)CN1CCCCC1 | -1.5 | 2.6 | 0.1 | -1.2 | -9.8 | 5.9
CN(C(=O)c1cccc(NC(=O)Cc2ccc([N+](=O)[O-])cc2)c1)C1CCCC1 | 5.9 | -3.9 | 6.0 | 7.8 | -7.0 | 6.4
COc1ccc(NC(=O)CSc2ncnc3c2cnn3Cc2ccccc2)cc1OC | 7.9 | 14.2 | 6.9 | 4.7 | -8.7 | 28.6*
CCOC(=O)C1CCN(C(=O)CN(c2ccc3c(c2)OCCO3)S(=O)(=O)c2ccccc2)CC1 | 0.9 | 10.2 | 0.8 | 2.7 | -5.5 | -19.3
CCN(CC#CCC(O)(c1ccccc1)c1ccccc1)C(C)C | 1.5 | -15.4 | 1.7 | 2.0 | 0.3 | 31.3*
Cc1ccccc1N1CCN(CCN2C(=O)CC(=C3c4ccccc4-c4ccccc43)C2=O)CC1 | -0.6 | 14.1 | -0.3 | 0.5 | -2.2 | -10.8
N#Cc1ccc(S(=O)(=O)N2CCCCC2c2cc(C(=O)N3CCOCC3)no2)cc1 (stereo unspecified) | · | 3.8 | · | 1.2 | · | -8.3
COCCN1C[C@@H](CO)O[C@@H](n2cnc3c(NCc4cc(OC)c(OC)c(OC)c4)ncnc32)C1 | · | 10.7 | · | 1.9 | · | -13.7
Cc1cccc(C)c1NC(=O)C1CCCN(CCCc2ccccc2)C1 (stereo unspecified) | · | -24.7 | · | 1.7 | · | 83.2*
O=C(CN1C(=O)NC2(CCCCC2)C1=O)NCCCSc1ccccc1 | -0.1 | 7.7 | 0.4 | 1.4 | -2.9 | 3.2
CCN(CC)c1ccc(/C=C(/C#N)C(=O)NCc2ccccc2)o1 | 29.5* | -11.4 | 26.3* | 13.3 | -11.3 | 8.4
O=C(Oc1cccc2cccnc12)c1ccc(N2C(=O)C3C4CCC(C4)C3C2=O)cc1 (stereo unspecified) | 0.5 | 25.6* | 0.7 | 1.1 | -0.6 | 9.7
C=C(C)[C@@H]1C2=CC(C(=O)OC)=C(C[C@H](C(=C)C)[C@H]3O[C@H]3C3=C[C@H]1OC3=O)O2 | · | 0.4 | · | 3.0 | · | -6.3
CC1=C(C)/C(=N\OS(=O)(=O)c2ccccc2)C=CC1=O | 19.3 | -10.0 | 13.8 | 16.0 | -21.5 | 67.4*
O=c1[nH]c(CSc2nc3ccccc3s2)nc2ccccc12 | -1.1 | -3.2 | 1.2 | 3.2 | -0.9 | -4.9
CCOc1ccc(NC(=O)Cn2nnc(-c3ccc(C(N)=O)cc3)n2)cc1S(=O)(=O)N1CCCC1 | · | 0.7 | · | 0.8 | · | 6.3
Fc1cccc(F)c1/C=N/NC(=S)Nc1cccnc1 | -1.1 | -3.4 | -0.6 | 0.4 | -15.2 | 11.3
CC1CN(C(=O)c2ccc(NS(=O)(=O)c3ccc(C(C)(C)C)cc3)cc2)CC(C)O1 (stereo unspecified) | · | -5.7 | · | 33.2* | · | 12.0
C[N+]1(CCC(=O)c2ccccc2)CCCCC1 | 0.2 | -1.6 | 0.0 | 0.5 | -4.5 | 4.2
CCCc1cc(=O)[nH]c(SCC(=O)Nc2cc(S(=O)(=O)N3CCOCC3)ccc2Cl)n1 | -0.2 | -0.2 | 1.1 | -0.2 | -4.2 | 4.3
CCOC(=O)c1sc2nc(OCc3cccnc3)cc(C)c2c1N | · | 31.8* | · | 1.8 | · | 1.9
O=C(O)c1cc(C(=O)O)cc(N2C(=O)CSC2=S)c1 | 1.7 | 17.3* | 0.8 | 1.5 | -0.3 | 5.4
CCN(CC)CCNC(C(=O)Nc1cccc(C(C)=O)c1)c1ccccc1 (stereo unspecified) | 1.0 | -19.3 | 1.1 | 0.6 | -6.0 | 53.8*
C[C@@]12C(=O)Nc3cc(F)ccc3C(=O)N1[C@H]1c3ccccc3OC[C@@H]1[C@@H]2c1ccccc1 | -0.1 | -21.4 | 2.9 | 3.5 | -3.0 | 73.3*
CCC(C)N(C)Cc1cccc(C2(O)CCN(S(=O)(=O)c3ccc(F)c(C)c3)CC2)c1 (stereo unspecified) | -0.5 | -40.5 | -0.7 | 0.3 | -11.5 | 66.2*
CCn1c(SCC(=O)N2CCC(C)CC2)nc2c1c(=O)n(C)c(=O)n2C | 1.7 | 9.2 | 1.5 | 3.5 | 2.5 | -24.9
O=C(c1[nH]c(C(F)(F)F)nc1-c1ccccc1)N1CCN(c2c(Cl)cncc2Cl)CC1 | · | -6.8 | · | 45.6* | · | 3.3
CCCCNC(=O)C1(C)CCC(=O)N1CCc1c[nH]c2ccccc12 (stereo unspecified) | · | -7.5 | · | 0.2 | · | 3.5

Assay outcomes: PubChem BioAssay, The Scripps Research Institute Molecular Screening Center
